The source of these data is ChEMBL document CHEMBL1140918, “Candidate selection and preclinical evaluation of N-tert-butyl isoquine (GSK369796), an affordable and effective 4-aminoquinoline antimalarial for the 21st century” (J Med Chem, 2009).

For data set [1], the system named is Heme. In words: Binding affinity to heme in DMSO assessed as equilibrium constant by UV-visible spectrophotometry. Also noted: scale not given here. A digest of the protocol:
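Haem titrations were run in buffered 40% DMSO so that haem stays monomeric and aggregation and μ-oxo dimer formation are minimised. Binding data were fitted mathematically to two alternative binding-process models to pick the best fit.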

The subject of data set [2] is Plasmodium yoelii. The data set can be described thus: Antimalarial activity as ED100 in peripheral blood against Plasmodium yoelii 17X infected CD1 mice (Mus musculus) after 4 days. Type of data set: functional.
The test system of data set [3] is Plasmodium falciparum. In words: Antimalarial activity against chloroquine-resistant Plasmodium falciparum K1 in human erythrocytes after 48 hrs by [3H]hypoxanthine uptake. The data set is classed as functional, organism-based. A digest of the protocol: (§1)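 P. falciparum grown in human erythrocytes in RPMI 1640 with 25 mM HEPES, 32 mM NaHCO3 and 10% human serum, gassed 3% O2/4% CO2/93% N2. Assay at 2% parasitemia, 0.5% hematocrit, drug stocks in DMSO diluted in medium, in triplicate. After 24 h at 37 °C, [3H]-hypoxanthine added and incubation continued 24 h. Scintillation counting; IC50 by probit interpolation of log dose-response, three independent experiments.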

For data set [4], the system named is Plasmodium yoelii. The data set can be described thus: Antimalarial activity as reduced parasitaemia against Plasmodium yoelii 17X infected CD1 mice (Mus musculus) after 4 days. The data set is classed as functional. To be noted: 96 h.
For data set [5], the system named is Plasmodium falciparum. In words: Antimalarial activity against chloroquine-sensitive Plasmodium falciparum 3D7 in human erythrocytes after 48 hrs by [3H]hypoxanthine uptake. Type of data set: functional, organism-based. A digest of the protocol:
as §1

In another data set the test system is Plasmodium berghei. In words: Antimalarial activity as reduced parasitaemia against Plasmodium berghei ANKA infected CD1 mice (Mus musculus) after 4 days. Type of data set: functional. To be noted: 96 h. A digest of the protocol: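 Standard Peters 4-day test in female age-matched CD1 mice, randomised into groups of 5. Mice were infected iv on day 0 with 6.4 × 10^6 or 10.0 × 10^6 parasites (P. berghei or P. yoelii) from infected donors. Peripheral-blood parasitaemia was read by flow cytometry at day 4 and compared with vehicle-treated groups. Doses ranged up to 40 mg/kg.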

Data set [6] concerns Plasmodium falciparum. The data set can be described thus: Antimalarial activity against chloroquine-sensitive Plasmodium falciparum HB3 in human erythrocytes after 48 hrs by [3H]hypoxanthine uptake. The data set is classed as functional, organism-based. A digest of the protocol: as §1
For another data set, the target named is T1, Cytochrome P450 1A2 (Homo sapiens, UniProt P05177).
T1 sequence (P05177 whole entry): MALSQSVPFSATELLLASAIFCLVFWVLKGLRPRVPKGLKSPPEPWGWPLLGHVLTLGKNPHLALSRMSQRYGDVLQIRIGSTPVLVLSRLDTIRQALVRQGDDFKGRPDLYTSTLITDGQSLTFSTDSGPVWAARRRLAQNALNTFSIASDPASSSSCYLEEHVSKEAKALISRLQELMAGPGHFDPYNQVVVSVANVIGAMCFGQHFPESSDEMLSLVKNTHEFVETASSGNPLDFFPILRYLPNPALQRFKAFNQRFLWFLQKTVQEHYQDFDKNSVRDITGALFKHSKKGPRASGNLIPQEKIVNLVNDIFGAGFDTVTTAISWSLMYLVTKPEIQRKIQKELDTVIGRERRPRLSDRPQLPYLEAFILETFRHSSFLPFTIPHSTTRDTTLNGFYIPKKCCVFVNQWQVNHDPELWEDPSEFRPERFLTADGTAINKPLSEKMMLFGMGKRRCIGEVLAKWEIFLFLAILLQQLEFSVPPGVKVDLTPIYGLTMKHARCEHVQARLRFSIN
In words: Inhibition of human recombinant CYP1A2. Type of data set: ADME. A digest of the protocol: (§2)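 Concentration-dependent inhibition of major human cytochrome P450 isozymes (recombinant enzymes) was tested using fluorescent probe substrates. Mean IC50 values were reported.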

The target in data set [7] is T2, Cytochrome P450 3A4 (Homo sapiens, UniProt P08684). The data set can be described thus: Inhibition of human recombinant CYP3A4 using […] as substrate. Type of data set: ADME.
The target in data set [8] is T2, Cytochrome P450 3A4. In words: Inhibition of human recombinant CYP3A4 using phenyl-piperazinyl-methyl-benzyl-resofurin as substrate. The data set is classed as ADME. A digest of the protocol:
as §2

A further data set deals with T3, Cytochrome P450 2C8 (Homo sapiens, UniProt P10632).
T3 sequence (P10632 whole entry): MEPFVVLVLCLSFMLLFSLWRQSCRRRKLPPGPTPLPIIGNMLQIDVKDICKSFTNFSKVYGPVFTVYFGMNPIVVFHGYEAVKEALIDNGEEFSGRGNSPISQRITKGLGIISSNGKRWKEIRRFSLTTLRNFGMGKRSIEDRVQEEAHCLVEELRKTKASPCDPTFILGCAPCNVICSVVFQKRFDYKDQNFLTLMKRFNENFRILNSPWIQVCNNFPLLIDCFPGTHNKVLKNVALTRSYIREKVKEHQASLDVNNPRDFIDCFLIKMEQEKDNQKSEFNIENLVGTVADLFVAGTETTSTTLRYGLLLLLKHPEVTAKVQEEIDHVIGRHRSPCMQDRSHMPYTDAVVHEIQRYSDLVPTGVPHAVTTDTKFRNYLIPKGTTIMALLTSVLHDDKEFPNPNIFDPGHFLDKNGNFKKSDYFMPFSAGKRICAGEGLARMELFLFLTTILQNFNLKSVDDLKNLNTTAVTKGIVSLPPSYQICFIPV
The data set can be described thus: Inhibition of human recombinant CYP2C8. The data set is classed as ADME. A digest of the protocol:
as §2

The target of a further data set is Cytochrome P450 2D6 (Homo sapiens, UniProt P10635). In words: Inhibition of human recombinant CYP2D6. Type of data set: ADME. A digest of the protocol: as §2
The nature of data set [9]: Clearance in iv and orally dosed dog blood. The data set is classed as ADME, organism-based, Canis lupus familiaris. To be noted: whole blood. A digest of the protocol:
(§3)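 Single intravenous and oral doses were given to the mouse, rat, dog and/or monkey. Drug was measured in blood to derive blood clearance, elimination half-life and % oral bioavailability.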

Data set [10] is described as follows: Oral bioavailability in monkey. Type of data set: ADME, organism-based, Macaca mulatta. To be noted: rhesus monkey, in vivo. A digest of the protocol: as §3
Data set [11] is described as follows: Clearance in iv and orally dosed monkey blood. Type of data set: ADME, organism-based, Macaca mulatta. To be noted: rhesus monkey, whole blood. A digest of the protocol:
as §3

The target in the next data set is Cytochrome P450 2C9 (Homo sapiens, UniProt P11712). In words: Inhibition of human recombinant CYP2C9. The data set is classed as ADME. A digest of the protocol: as §2
The target in a further data set is Cytochrome P450 2C19 (Homo sapiens, UniProt P33261). The data set can be described thus: Inhibition of human recombinant CYP2C19. Type of data set: ADME. A digest of the protocol:
as §2

Data set [12] in a line: Oral bioavailability in dog. To be noted: in vivo. Type of data set: ADME, organism-based, Canis lupus familiaris. A digest of the protocol:
as §3

Data set [13] in a line: Oral bioavailability in rat. Type of data set: ADME, organism-based. To be noted: in vivo. A digest of the protocol:
as §3

Data set [14] can be described thus: Clearance in iv and orally dosed rat blood. Type of data set: ADME, organism-based. To be noted: whole blood. A digest of the protocol: as §3
Another data set is filed under the species Homo sapiens. The data set can be described thus: Protein binding in human. The data set is classed as ADME, organism-based. To be noted: in vivo. A digest of the protocol: (§4)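 Protein binding and blood-cell association were assessed in vitro in plasma or whole blood from preclinical species and humans.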
The nature of data set [15]: Oral bioavailability in mouse. The data set is classed as ADME, organism-based. To be noted: in vivo. A digest of the protocol:
as §3

Data set [16] is described as follows: Clearance in iv and orally dosed mouse blood. The data set is classed as ADME, organism-based. To be noted: whole blood. A digest of the protocol: as §3
Data set [17] can be described thus: Ratio of drug level in blood to plasma in dog. Type of data set: ADME, cell-free, Canis lupus familiaris. To be noted: read-out: BPR. A digest of the protocol:
(§5)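 Red blood cell association measured in vitro in whole blood from the species named, alongside plasma protein binding. Read-out is the ratio of drug concentration in whole blood to that in plasma.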

The nature of data set [18]: Elimination half life in orally dosed mouse. Type of data set: ADME, organism-based. To be noted: in vivo, po, read-out: beta t1/2 (converted). A digest of the protocol:
as §3

The target in data set [19] is Voltage-gated inwardly rectifying potassium channel KCNH2 (Homo sapiens, UniProt Q12809). In words: Inhibition of human cloned ERG.
Data set [20] concerns Plasmodium yoelii. In words: Antimalarial activity as ED100 in peripheral blood at day 23 against Plasmodium yoelii 17X infected CD1 mice (Mus musculus). The data set is classed as functional.
Data set [21] is described as follows: Elimination half life in orally dosed monkey. Type of data set: ADME, organism-based, Macaca mulatta. To be noted: rhesus monkey, in vivo, po; read-out: beta t1/2 (converted). A digest of the protocol:
as §3

Data set [22] in a line: Ratio of drug level in blood to plasma in human. The data set is classed as ADME, cell-free. To be noted: read-out: BPR. A digest of the protocol:
as §5

For the next data set, the species on record is Mus musculus. The data set can be described thus: Protein binding in mouse. The data set is classed as ADME, organism-based. To be noted: in vivo. A digest of the protocol: as §4
For data set [23], the system named is Heme. The data set can be described thus: Binding affinity to heme in 12 mM SDS surfactant assessed as equilibrium constant by UV-visible spectrophotometry.

T2 sequence (P08684 whole entry): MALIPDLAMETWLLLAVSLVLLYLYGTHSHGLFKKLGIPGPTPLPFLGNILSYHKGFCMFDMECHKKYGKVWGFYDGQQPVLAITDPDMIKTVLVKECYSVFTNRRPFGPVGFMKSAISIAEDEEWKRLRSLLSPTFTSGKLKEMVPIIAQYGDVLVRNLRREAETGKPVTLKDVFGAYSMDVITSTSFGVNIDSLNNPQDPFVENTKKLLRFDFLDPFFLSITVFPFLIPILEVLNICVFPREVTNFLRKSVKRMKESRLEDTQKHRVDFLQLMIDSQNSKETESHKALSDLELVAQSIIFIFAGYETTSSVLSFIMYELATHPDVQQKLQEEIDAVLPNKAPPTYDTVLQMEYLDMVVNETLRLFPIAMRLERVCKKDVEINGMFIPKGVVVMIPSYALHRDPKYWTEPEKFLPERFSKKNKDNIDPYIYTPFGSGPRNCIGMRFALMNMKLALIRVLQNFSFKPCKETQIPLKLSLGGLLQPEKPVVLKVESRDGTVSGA
Chain of Cytochrome P450 2C19 (P33261 whole entry): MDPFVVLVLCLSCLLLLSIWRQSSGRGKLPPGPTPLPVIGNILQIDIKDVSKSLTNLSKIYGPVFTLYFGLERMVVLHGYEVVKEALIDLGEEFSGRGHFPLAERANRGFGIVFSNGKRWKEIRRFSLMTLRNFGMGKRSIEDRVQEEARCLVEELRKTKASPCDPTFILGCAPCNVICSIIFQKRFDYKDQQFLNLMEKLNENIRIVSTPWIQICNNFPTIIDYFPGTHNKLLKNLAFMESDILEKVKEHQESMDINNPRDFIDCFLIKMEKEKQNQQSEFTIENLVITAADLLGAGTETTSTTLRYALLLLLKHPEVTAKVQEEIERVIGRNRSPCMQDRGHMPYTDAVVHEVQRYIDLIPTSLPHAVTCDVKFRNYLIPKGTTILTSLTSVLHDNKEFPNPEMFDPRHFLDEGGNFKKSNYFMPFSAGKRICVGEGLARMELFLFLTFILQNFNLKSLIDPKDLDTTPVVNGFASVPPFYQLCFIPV
Chain of Cytochrome P450 2C9 (P11712 whole entry): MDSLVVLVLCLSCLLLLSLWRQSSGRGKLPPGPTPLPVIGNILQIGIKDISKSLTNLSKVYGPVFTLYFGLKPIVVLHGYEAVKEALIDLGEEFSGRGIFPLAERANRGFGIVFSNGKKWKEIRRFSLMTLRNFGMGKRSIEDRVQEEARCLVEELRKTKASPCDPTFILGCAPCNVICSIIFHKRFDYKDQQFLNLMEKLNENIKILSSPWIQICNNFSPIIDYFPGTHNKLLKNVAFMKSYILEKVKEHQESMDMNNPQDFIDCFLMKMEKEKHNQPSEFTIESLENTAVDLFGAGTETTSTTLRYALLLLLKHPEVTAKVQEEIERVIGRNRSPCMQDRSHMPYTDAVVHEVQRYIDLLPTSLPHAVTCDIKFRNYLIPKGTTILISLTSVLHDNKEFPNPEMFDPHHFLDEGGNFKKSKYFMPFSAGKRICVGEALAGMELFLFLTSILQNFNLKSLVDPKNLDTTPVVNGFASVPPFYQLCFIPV
Chain of Cytochrome P450 2D6 (P10635 whole entry): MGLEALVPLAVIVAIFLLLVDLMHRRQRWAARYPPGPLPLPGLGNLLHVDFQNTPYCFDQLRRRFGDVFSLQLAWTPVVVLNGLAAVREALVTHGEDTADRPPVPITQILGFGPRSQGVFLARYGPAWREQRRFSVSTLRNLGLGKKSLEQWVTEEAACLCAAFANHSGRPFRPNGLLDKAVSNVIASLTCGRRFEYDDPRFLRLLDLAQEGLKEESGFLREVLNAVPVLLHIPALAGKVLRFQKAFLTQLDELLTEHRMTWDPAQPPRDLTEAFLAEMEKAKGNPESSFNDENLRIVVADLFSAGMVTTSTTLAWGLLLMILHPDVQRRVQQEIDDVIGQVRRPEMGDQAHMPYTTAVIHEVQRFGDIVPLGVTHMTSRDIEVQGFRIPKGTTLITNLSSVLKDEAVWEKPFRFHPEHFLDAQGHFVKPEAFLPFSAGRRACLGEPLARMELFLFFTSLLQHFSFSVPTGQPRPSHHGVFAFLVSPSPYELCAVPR
Chain of Voltage-gated inwardly rectifying potassium channel KCNH2 (Q12809 whole entry): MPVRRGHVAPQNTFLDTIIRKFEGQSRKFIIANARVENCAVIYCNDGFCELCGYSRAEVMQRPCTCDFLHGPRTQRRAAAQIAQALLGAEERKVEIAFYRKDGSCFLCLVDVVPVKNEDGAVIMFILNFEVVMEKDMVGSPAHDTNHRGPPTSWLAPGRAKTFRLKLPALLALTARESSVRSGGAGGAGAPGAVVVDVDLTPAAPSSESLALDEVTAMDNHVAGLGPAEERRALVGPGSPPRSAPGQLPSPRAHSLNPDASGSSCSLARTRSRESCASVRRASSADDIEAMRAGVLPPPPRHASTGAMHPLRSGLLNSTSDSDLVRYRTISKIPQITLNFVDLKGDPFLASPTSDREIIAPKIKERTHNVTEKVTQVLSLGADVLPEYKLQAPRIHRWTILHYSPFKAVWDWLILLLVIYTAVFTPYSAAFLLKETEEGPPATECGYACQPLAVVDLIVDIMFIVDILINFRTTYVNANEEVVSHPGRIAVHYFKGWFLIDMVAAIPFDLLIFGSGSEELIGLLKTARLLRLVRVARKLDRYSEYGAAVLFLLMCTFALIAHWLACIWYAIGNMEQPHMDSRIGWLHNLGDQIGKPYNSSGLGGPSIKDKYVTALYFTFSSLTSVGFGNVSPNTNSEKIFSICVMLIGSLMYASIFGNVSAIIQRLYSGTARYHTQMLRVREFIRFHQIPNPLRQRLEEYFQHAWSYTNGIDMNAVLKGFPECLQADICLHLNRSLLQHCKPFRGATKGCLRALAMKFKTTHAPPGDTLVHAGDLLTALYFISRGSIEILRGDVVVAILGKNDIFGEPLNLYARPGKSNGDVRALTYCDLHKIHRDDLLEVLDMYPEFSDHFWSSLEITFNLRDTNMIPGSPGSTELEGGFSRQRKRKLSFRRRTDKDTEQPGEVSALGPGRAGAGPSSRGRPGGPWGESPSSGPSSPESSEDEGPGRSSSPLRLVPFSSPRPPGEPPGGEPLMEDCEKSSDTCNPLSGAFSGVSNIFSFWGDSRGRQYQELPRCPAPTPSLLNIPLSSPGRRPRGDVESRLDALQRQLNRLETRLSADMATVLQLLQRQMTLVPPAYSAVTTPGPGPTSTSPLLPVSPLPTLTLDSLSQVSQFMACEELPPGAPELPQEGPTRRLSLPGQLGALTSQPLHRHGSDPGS

On to `C=C[C@H]1CN2CC[C@H]1C[C@H]2[C@H](O)c1ccnc2ccc(OC)cc12`, for which the Activity in the data set on Heme [1] is 4.4.
As usually defined, the IC50 is the midpoint of a concentration-inhibition curve. In general, ED50 refers to the midpoint of the dose-response relation. Turning to `CCN(CC)Cc1cc(Nc2ccnc3cc(Cl)ccc23)ccc1O.Cl`, the Activity with Plasmodium yoelii [2] is over 40 mg/kg; with Heme [1], 4.4. Besides, the IC50 stood at 0.0155 µM in the data set with Plasmodium falciparum [3], 0.0112 µM in the data set with Plasmodium falciparum [5] and 0.0096 µM with Plasmodium falciparum [6]. For the same compound, the ED50 in the data set on Plasmodium yoelii [4] was found to be 2.6 mg/kg; with Plasmodium berghei it was 2.1 mg/kg. For the same compound, the results for the ED90 in the data set with Plasmodium yoelii [4] and with Plasmodium berghei were 3.7 mg/kg and 3.2 mg/kg, respectively.
Broadly, the bioavailability is the share of a dose that reaches the circulation, judged against a reference dose that is usually intravenous. On to `CCNCc1ccc(Nc2ccnc3cc(Cl)ccc23)cc1O` [DESETHYL ISOQUINE], for which the IC50 at Cytochrome P450 1A2 is 8 µM; at Cytochrome P450 3A4 [7] (read-out: IC50), over 100 µM; at Cytochrome P450 3A4 [8], at least 55 µM; at Cytochrome P450 2C8, 23 µM; on Cytochrome P450 2D6, 3.4 µM; in the data set with Plasmodium falciparum [3] it was 0.0176 µM. The IC50 in the data set on Plasmodium falciparum [5] is 0.0092 µM; in the data set with Plasmodium falciparum [6] it was 0.0142 µM; on Cytochrome P450 2C9 it was over 100 µM; at Cytochrome P450 2C19, 62 µM. The clearance was found to be 12 mL/min/kg in data set [9] and 49 mL/min/kg in data set [11]. The compound further yielded an ED50 with Plasmodium berghei of 5.3 mg/kg. The compound further returned an ED90 with Plasmodium berghei of 7.3 mg/kg. The same compound displayed a bioavailability in [10] of 40%.
`CC(C)(C)NCc1ccc(Nc2ccnc3cc(Cl)ccc23)cc1O` [GSK-369796]: the IC50 at Cytochrome P450 1A2 was 29 µM; at Cytochrome P450 3A4 [7] it was “Active”; on Cytochrome P450 3A4 [8], over 100 µM; at Cytochrome P450 2C8, 23 µM; at Cytochrome P450 2D6 it was 3 µM; with Plasmodium falciparum [3], 0.0132 µM. For the same compound, the IC50 was 0.0112 µM in the data set on Plasmodium falciparum [5]; 0.0126 µM in the data set with Plasmodium falciparum [6]; 7.5 µM in data set [19]; at least 90 µM on Cytochrome P450 2C9; 24 µM at Cytochrome P450 2C19. Besides, the bioavailability in [12] is 68%; in [13] it was 89%; in data set [15], 100%; in data set [10] it was 100%. The clearance in [14] amounted to 26 mL/min/kg; in data set [16] it was 17 mL/min/kg; in [9], 6.3 mL/min/kg; in data set [11], 14.5 mL/min/kg. Besides, the Activity turned out to be 88% in the data set filed under Homo sapiens, 5.23 in the data set on Heme [1], 20 mg/kg in the data set with Plasmodium yoelii [20] and 93% in the data set filed under Mus musculus. Besides, the results for the blood plasma ratio in data set [17] and in [22] were 15 and 1.2, respectively. Besides, the results for the ED50 in the data set on Plasmodium yoelii [4] and in the data set with Plasmodium berghei were 3.8 mg/kg and 2.8 mg/kg, respectively. Also, the ED90 in the data set on Plasmodium yoelii [4] came out at 5.4 mg/kg; in the data set with Plasmodium berghei it was 4.7 mg/kg. Further, the half-life in [18] is 3 h; in [21], 11 h.
With `c1ccncc1`, the Activity in the data set on Heme [23] turned out to be 2.24.
